Tested on: L02 cells
Assay: In vitro cytotoxicity assay on normal L02 cells
Assay type: cell-based
Details: 10 μmol/L, 24 h, CCK8
How it was run: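 L02 cells grown in DMEM with 10% FBS and 1% penicillin-streptomycin at 37 °C, 5% CO2. Seeded at 5 × 10^3 cells/well, then 24 h before test compound at 10 μmol/L was added for another 24 h. Medium removed, 10% CCK8 added for 1 h at 37 °C. Absorbance read and viability calculated.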

COc1nc(OCc2cccc(-c3ccccc3)c2C)ccc1CNCCNC(C)=O [BMS-202]
Cytotoxicity on normal L02 cells: obvious cytotoxicity

Source: paper PMC12138107 (Acta Pharmaceutica Sinica. B, 2025)
